Activity calls are given as the source filed them. The rule behind the calls is not given here.
Key:
[1] = tested on: Enterobacteria phage lambda; assay: Induction of lambda phage lytic activity in Escherichia coli W1709(lambda) assessed as ratio of plaques in treated culture to control at 0.8 ug/ml preincubated for 90 mins followed by heart infusion broth and glucose addition measured after 120 mins; format: functional
[2] = tested on: Enterobacteria phage lambda; assay: Induction of lambda phage lytic activity in Escherichia coli W1709(lambda) assessed as ratio of plaques in treated culture to control at 3.1 ug/ml preincubated for 90 mins followed by heart infusion broth and glucose addition measured after 120 mins; format: functional
[3] = tested on: Enterobacteria phage lambda; assay: Induction of lambda phage lytic activity in Escherichia coli W1709(lambda) assessed as ratio of plaques in treated culture to control at 0.05 ug/ml preincubated for 90 mins followed by heart infusion broth and glucose addition measured after 120 mins; format: functional
[4] = tested on: Enterobacteria phage lambda; assay: Induction of lambda phage lytic activity in Escherichia coli W1709(lambda) assessed as ratio of plaques in treated culture to control at 0.0125 ug/ml preincubated for 90 mins followed by heart infusion broth and glucose addition measured after 120 mins; format: functional
[5] = tested on: Enterobacteria phage lambda; assay: Induction of lambda phage lytic activity in Escherichia coli W1709(lambda) assessed as ratio of plaques in treated culture to control at 0.003 ug/ml preincubated for 90 mins followed by heart infusion broth and glucose addition measured after 120 mins; format: functional
Escherichia coli [6] = assay: Toxicity in Escherichia coli W1709(lambda) at 3.1 ug/ml; format: organism-based; details: in vivo
[7] = tested on: Enterobacteria phage lambda; assay: Induction of lambda phage lytic activity in Escherichia coli W1709(lambda) assessed as ratio of plaques in treated culture to control at 0.2 ug/ml preincubated for 90 mins followed by heart infusion broth and glucose addition measured after 120 mins; format: functional
P388 [8] = assay: Antitumor activity against mouse P388 cells allografted in CDF1 mouse assessed as mouse survival at 0.2 mg/kg/day administered qd on day 1 and 5 measured on day 30; format: functional, organism-based
Outline: (§1)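 Male CDF1 mice were implanted intraperitoneally with 10^6 P388 ascites cells. Treatment was given once daily on days 1 and 5 only. Groups were six mice each. Median survival time was taken for each group.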

Mus musculus [9] = assay: Toxicity in CDF1 mouse allografted with mouse P388 cells assessed as change in weight at 1.6 mg/kg/day administered qd on day 1 and 5 (reference value: 3.4 g); format: organism-based; details: in vivo; outline: as §1
Mus musculus [10] = assay: Toxicity in CDF1 mouse allografted with mouse P388 cells assessed as change in weight at 0.2 mg/kg/day administered qd on day 1 and 5 (reference value: 3.4 g); format: organism-based; details: in vivo; outline: as §1
P388 [11] = assay: Antitumor activity against mouse P388 cells allografted in CDF1 mouse assessed as mouse survival at 0.8 mg/kg/day administered qd on day 1 and 5 measured on day 30; format: functional, organism-based; outline: as §1
Mus musculus [12] = assay: Toxicity in CDF1 mouse allografted with mouse P388 cells assessed as change in weight at 0.8 mg/kg/day administered qd on day 1 and 5 (reference value: 3.4 g); format: organism-based; details: in vivo; outline: as §1
P388 [13] = assay: Antitumor activity against mouse P388 cells allografted in CDF1 mouse assessed as effect on median survival time at 1.6 mg/kg/day administered qd on day 1 and 5 relative to control; format: functional; outline: as §1
Mus musculus [14] = assay: Toxicity in CDF1 mouse allografted with mouse P388 cells assessed as change in weight at 3.2 mg/kg/day administered qd on day 1 and 5 (reference value: 3.4 g); format: organism-based; details: in vivo; outline: as §1
Mus musculus [15] = assay: Toxicity in CDF1 mouse allografted with mouse P388 cells assessed as change in weight at 6.4 mg/kg/day administered qd on day 1 and 5 (reference value: 3.4 g); format: organism-based; details: in vivo; outline: as §1
Mus musculus [16] = assay: Toxicity in CDF1 mouse allografted with mouse P388 cells assessed as change in weight at 0.4 mg/kg/day administered qd on day 1 and 5 (reference value: 3.4 g); format: organism-based; details: in vivo; outline: as §1
P388 [17] = assay: Antitumor activity against mouse P388 cells allografted in CDF1 mouse assessed as mouse survival at 0.8 mg/kg/day administered qd on day 1 and 5 measured on day 5; format: functional, organism-based; outline: as §1
P388 [18] = assay: Antitumor activity against mouse P388 cells allografted in CDF1 mouse assessed as mouse survival at 6.4 mg/kg/day administered qd on day 1 and 5 measured on day 30; format: functional, organism-based; outline: as §1
P388 [19] = assay: Antitumor activity against mouse P388 cells allografted in CDF1 mouse assessed as mouse survival at 1.6 mg/kg/day administered qd on day 1 and 5 measured on day 5; format: functional, organism-based; outline: as §1
P388 [20] = assay: Antitumor activity against mouse P388 cells allografted in CDF1 mouse assessed as effect on median survival time at 6.4 mg/kg/day administered qd on day 1 and 5 relative to control; format: functional; outline: as §1
Escherichia coli [21] = assay: Toxicity in Escherichia coli W1709(lambda) at 0.8 ug/ml; format: organism-based; details: in vivo
P388 [22] = assay: Antitumor activity against mouse P388 cells allografted in CDF1 mouse assessed as effect on median survival time at 0.4 mg/kg/day administered qd on day 1 and 5 relative to control; format: functional; outline: as §1
P388 [23] = assay: Antitumor activity against mouse P388 cells allografted in CDF1 mouse assessed as mouse survival at 6.4 mg/kg/day administered qd on day 1 and 5 measured on day 5; format: functional, organism-based; outline: as §1
P388 [24] = assay: Antitumor activity against mouse P388 cells allografted in CDF1 mouse assessed as mouse survival at 3.2 mg/kg/day administered qd on day 1 and 5 measured on day 5; format: functional, organism-based; outline: as §1
P388 [25] = assay: Antitumor activity against mouse P388 cells allografted in CDF1 mouse assessed as effect on median survival time at 0.8 mg/kg/day administered qd on day 1 and 5 relative to control; format: functional; outline: as §1
P388 [26] = assay: Antitumor activity against mouse P388 cells allografted in CDF1 mouse assessed as mouse survival at 0.4 mg/kg/day administered qd on day 1 and 5 measured on day 5; format: functional, organism-based; outline: as §1
P388 [27] = assay: Antitumor activity against mouse P388 cells allografted in CDF1 mouse assessed as mouse survival at 1.6 mg/kg/day administered qd on day 1 and 5 measured on day 30; format: functional, organism-based; outline: as §1
P388 [28] = assay: Antitumor activity against mouse P388 cells allografted in CDF1 mouse assessed as effect on median survival time at 3.2 mg/kg/day administered qd on day 1 and 5 relative to control; format: functional; outline: as §1
P388 [29] = assay: Antitumor activity against mouse P388 cells allografted in CDF1 mouse assessed as effect on median survival time at 0.2 mg/kg/day administered qd on day 1 and 5 relative to control; format: functional; outline: as §1
P388 [30] = assay: Antitumor activity against mouse P388 cells allografted in CDF1 mouse assessed as mouse survival at 0.4 mg/kg/day administered qd on day 1 and 5 measured on day 30; format: functional, organism-based; outline: as §1
P388 [31] = assay: Antitumor activity against mouse P388 cells allografted in CDF1 mouse assessed as mouse survival at 0.2 mg/kg/day administered qd on day 1 and 5 measured on day 5; format: functional, organism-based; outline: as §1
Escherichia coli [32] = assay: Toxicity in Escherichia coli W1709(lambda) at 0.0125 ug/ml; format: organism-based; details: in vivo
Escherichia coli [33] = assay: Toxicity in Escherichia coli W1709(lambda) at 0.05 ug/ml; format: organism-based; details: in vivo
P388 [34] = assay: Antitumor activity against mouse P388 cells allografted in CDF1 mouse assessed as mouse survival at 3.2 mg/kg/day administered qd on day 1 and 5 measured on day 30; format: functional, organism-based; outline: as §1
Mus musculus [35] = assay: Toxicity in CDF1 mouse allografted with mouse P388 cells assessed as change in weight at 0.1 mg/kg/day administered qd on day 1 and 5 (reference value: 3.4 g); format: organism-based; details: in vivo; outline: as §1
P388 [36] = assay: Antitumor activity against mouse P388 cells allografted in CDF1 mouse assessed as mouse survival at 0.1 mg/kg/day administered qd on day 1 and 5 measured on day 5; format: functional, organism-based; outline: as §1
P388 [37] = assay: Antitumor activity against mouse P388 cells allografted in CDF1 mouse assessed as effect on median survival time at 0.1 mg/kg/day administered qd on day 1 and 5 relative to control; format: functional; outline: as §1
P388 [38] = assay: Antitumor activity against mouse P388 cells allografted in CDF1 mouse assessed as mouse survival at 0.1 mg/kg/day administered qd on day 1 and 5 measured on day 30; format: functional, organism-based; outline: as §1
Escherichia coli [39] = assay: Toxicity in Escherichia coli W1709(lambda) at 0.2 ug/ml; format: organism-based; details: in vivo
Outline: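 Screened for induction of lytic activity by lambda-bacteriophage lysogenic in Escherichia coli, at 3.1, 0.8, 0.2, 0.05, 0.0125 and 0.003 ug/mL. The read-out was the ratio of plaques induced by the test compound to plaques in an untreated control. Wells where the compound was toxic to the culture were scored "T" instead of a ratio.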

Row | Compound | T/C [1] | T/C [2] | T/C [3] | T/C [4] | T/C [5] | Activity (P388 [8]) | Activity (Mus musculus [9]) [g] | Activity (Mus musculus [10]) [g] | Activity (Mus musculus [12]) [g] | T/C (P388 [13]) [%] | Activity (Mus musculus [14]) [g] | Activity (Mus musculus [16]) [g] | Activity (P388 [17]) | Activity (P388 [19]) | T/C (P388 [22]) [%] | Activity (P388 [24]) | T/C (P388 [25]) [%] | Activity (P388 [26]) | Activity (P388 [27]) | T/C (P388 [28]) [%] | also measured
1 | CN[C@@H]1Cn2c3c(c(COC(N)=O)c2[C@H]1O)C(=O)C(OC)=C(C)C3=O (relative stereo) | 2.4 | 7 |  |  |  |  |  |  |  |  |  |  |  |  |  |  |  |  |  |  | 
2 | COC1=C(C)C(=O)c2c(c(COC(N)=O)c3n2C[C@H]2[C@@H]3N2C)C1=O (some centres not stated) | 38.8 | 35.4 | 3.4 | 3 | 0.8 |  |  |  |  |  |  |  |  |  |  |  |  |  |  |  | Activity (Escherichia coli [6]): Toxic
3 | CN[C@@H]1Cn2c3c(c(COC(N)=O)c2[C@@H]1O)C(=O)C(OC)=C(C)C3=O (relative stereo) | 4.4 | 22.4 |  |  |  |  |  |  |  |  |  |  |  |  |  |  |  |  |  |  | T/C [7]: 2; Activity (Escherichia coli [6]): Toxic
4 | COC1=C(C)C(=O)C2=C(C1=O)[C@@H](COC(N)=O)[C@@]1(OC)[C@@H]3[C@H](CN21)N3C (some centres not stated) [N-METHYL-MITOMYCIN A] |  |  | 8.2 | 3.7 | 1.8 | inactive | -1.6 | 0.3 | -0.3 | 145 | -3.1 | 0.9 | Active | Active | 130 | Active | 145 | Active | inactive | 180 | Activity (P388 [11]): inactive; Activity (Mus musculus [15]): -2.4 g; Activity (P388 [18]): inactive; T/C (P388 [20]): 165%; Activity (Escherichia coli [21]): Toxic; T/C [7]: 21.2; Activity (P388 [23]): Active; T/C (P388 [29]): 115%; Activity (P388 [30]): inactive; Activity (P388 [31]): Active
5 | COC1=C(C)C(=O)c2c(c(COC(N)=O)c3n2CCC3O)C1=O (racemic) | 2.9 | 6.9 |  |  |  |  |  |  |  |  |  |  |  |  |  |  |  |  |  |  | 
6 | COC1=C(C)C(=O)C2=C(C1=O)[C@@H](COC(N)=O)[C@@]1(OC)[C@H]3N[C@H]3CN21 [MITOMYCIN A] |  |  |  | 31.1 | 7.4 | inactive | -3.1 | 0.1 | -2.6 | 165 | -2.1 | -0.4 | Active | Active | 140 | Active | 155 | Active | inactive | 180 | Activity (Escherichia coli [32]): Toxic; Activity (P388 [11]): inactive; Activity (Escherichia coli [33]): Toxic; Activity (P388 [34]): inactive; Activity (Mus musculus [35]): 0.3 g; Activity (P388 [36]): Active; T/C (P388 [37]): 120%; Activity (P388 [38]): inactive; T/C (P388 [29]): 130%; Activity (P388 [30]): inactive; Activity (P388 [31]): Active
7 | CO[C@@]12[C@H](COC(N)=O)C3=C(C(=O)C(C)=C(N)C3=O)N1C[C@@H]1N[C@@H]12 [MITOMYCIN] |  |  | 17.6 | 6.6 | 2.7 | inactive | 0.1 | 0.3 | -0.8 | 175 | -2.3 | 0 | Active | Active | 130 | Active | 175 | Active | inactive | 270 | Activity (Escherichia coli [33]): Toxic; Activity (Mus musculus [35]): 0 g; Activity (P388 [36]): Active; T/C (P388 [37]): 120%; Activity (P388 [38]): inactive; Activity (Escherichia coli [39]): Toxic; T/C (P388 [29]): 125%; Activity (P388 [30]): inactive; Activity (P388 [31]): Active
